High-throughput results (PubChem BioAssay)
DTT redox prof = compounds producing H2O2 with reducing agent – biochemical, NIH compound library profiling, artefact control for MLSCN library redox annotation, primary screen; DTT-dependent redox cycling H2O2, phenol red/HRP absorbance; 100% = 100 µM peroxide control, 0% = buffer; activation, % at 10 µM; 200,000 compounds, 0.03% hits; AID 878;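 active means activation of at least 50% relative to the plate's high and low controls in the primary single-dose screen; inactive means activation below 50%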;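 further: compound incubated with DTT at 0.8 mM final as the reducing agent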
L major viab = reduces viability of Leishmania major promastigotes | resazurin fluorescence viability | inhibition, % at 10 µM | 200,000 compounds, 9% hits | AID 1063;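 further: promastigotes grown with compound for 44 hours at 28 °C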
Diaph act CS = activates diaphorase or chemically reduces, flagging diaphorase assay artifacts; Diaphorase/resazurin coupled assay, resorufin fluorescence, 16 min; hits give high values; 1 = vehicle wells, 0 = NADH-free wells; 190,000 compounds, 0.005% hits; activation factor at 20 µM; AID 1229;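 active means diaphorase activity raised at least twofold by the compound at 20 µM; inactive means activation factor below 2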
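Test system: Clostridium kluyveri diaphorase, purified enzyme; input: enzyme 0.07 U/mL final; buffer or medium: 50 mM HEPES pH 7.4 with 4.542 mM MgCl2, 0.005% Tween 20; also added: 0.114 mM NADH and 0.1 mM resazurin, final amounts; schedule: 16 min enzyme reaction, ambient temperature; technique: fluorescence of resorufin, 544 nm excitation, 590 nm emission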
G6PDH CS = counter-screen for G6PDH assay hits: L. mesenteroides G6PDH inhibition. inhibition, % at 5 µM. 200,000 compounds, 0.12% hits. AID 1020. Purified L. mesenteroides G6PDH, diaphorase/resazurin coupled fluorescence, 45 min
Diaphorase inh = diaphorase inhibition or chemical oxidation counter-screen; diaphorase resazurin-to-resorufin fluorescence, NADH, 16 min; bacterial (C. kluyveri) enzyme, not human; inhibition, % at 20 µM; 190,000 compounds, 0.69% hits; AID 1217;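 active means primary screen inhibition at 20 µM above a set limit, cut at about 50% in these data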;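 further: plate controls were DMSO with full reaction for no effect and wells lacking NADH for full effect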
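Test system: diaphorase enzyme from Clostridium kluyveri; amount: diaphorase at 0.14 U/mL in enzyme working solution; detection: fluorescence of resorufin formed from resazurin, Ex 544/Em 590 nm; times: reaction incubation of 16 min at room temperature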
PfGluPho inh = PfG6PD (Plasmodium falciparum) enzyme inhibition; AID 504690; PfGluPho enzyme, NADPH resazurin-diaphorase fluorescence; 350,000 compounds, 0.78% hits; inhibition, % at 20 µM;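 active means inhibition reaching at least a set limit at 20 µM in the primary screen, cut at about 59% in these data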;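 further: 0% = DMSO wells with substrate and 100% = DMSO wells lacking glucose-6-phosphate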
Active calls of the source: *; / = no result shown. This excerpt belongs to a sample that is enriched for hits. Unless noted, no stated cut-off is given here; in the data, active means inhibition above about 50%; inactive means the rest.

SMILES	DTT redox prof	L major viab	Diaph act CS	G6PDH CS	Diaphorase inh	PfGluPho inh
Cc1cccc(N2CCN(c3ccc(N4C(=O)CCCC4=O)cc3[N+](=O)[O-])CC2C)c1 (stereo not drawn)	0	50*	0.9	-1	10	10
CCOC(=O)C1(CCOc2ccccc2)CCN(Cc2cc(OC)c3c(c2)OCO3)CC1	-1	84*	0.9	10	8	13
Cc1ccc(CNC(=O)CN2CCN(c3ccc(F)cc3)CC2)cc1	/	/	/	/	/	0
COCCOc1cc(Nc2nnc(C(F)(F)F)s2)c(Cl)cc1Cl	0	63*	0.9	15	7	17
CCOc1ccccc1C(=O)NC(C(=O)Nc1cccc(S(N)(=O)=O)c1)C(C)C (stereo not drawn)	0	10	0.8	3	16	-17
CCC(=O)NC(c1ccc(OC)cc1)c1c(O)ccc2ccccc12 (stereo not drawn)	-2	99*	0.7	14	30	-7
O=C(NCc1ccccc1)c1cccc(NS(=O)(=O)c2cccc3cccnc23)c1	0	54*	0.9	11	13	-8
Cc1cn(CC(=O)N2CCN(c3ccccn3)CC2)c(=O)[nH]c1=O	/	/	/	/	/	1
CCOc1cc(NC(=S)Nc2ccccc2)c(OCC)cc1NC(=O)c1ccc(OC)cc1	-2	96*	0.9	6	14	16
COc1ccc(OC)c(-n2c(SC)nnc2-c2c[nH]c3ccccc23)c1	-3	65*	0.9	14	11	-3
N#C/C(=C\c1cn(Cc2ccccc2)c2ccccc12)C(=O)NCc1ccco1	0	51*	0.7	-14	25	-3
Cc1ccc(C(C)C)c(OCc2ccc(C(=O)N/N=C/c3ccc(O)cc3O)cc2)c1	1	100*	1	-50	1	-13
O=C(O)c1cccc(S(=O)(=O)Nc2ccc(S(=O)(=O)N3CCOCC3)cc2)c1	0	-6	1	4	3	-26
Clc1cc2c(cc1/C=N/Nc1nc(N3CCOCC3)nc(N3CCOCC3)n1)OCO2	-1	13	1	4	2	-4
S=c1[nH]nc(COc2ccccc2)n1/N=C/C=C/c1ccccc1	0	-6	0.6	-34	36	16
O=C(NCCN1CCc2ccccc2C1)C1CCN(S(=O)(=O)N2CCCCC2)CC1	0	81*	1	12	4	-11
O=S(=O)(c1cccc2nsnc12)N1CCN(C/C=C\c2ccccc2)CC1	0	94*	1	-2	4	-17
Cc1ccccc1Nc1cc(C)c2c(O)cccc2n1	2	75*	0.7	20	30	16
Cc1ccc(CNC(=O)COC(=O)c2ccc(Br)cc2)cc1	0	-10	1.1	-3	-10	24
CCOC(=O)c1ccc(NC(=O)CSc2nnc(NC(=O)c3ccc(S(=O)(=O)N4CCOCC4)cc3)s2)cc1	0	91*	1	13	0	-55
Cc1nc([N+](=O)[O-])cn1-c1nc2ccccn2c1[N+](=O)[O-]	/	/	/	/	/	-8
CCOc1ccc(S(=O)(=O)NCC2(N3CCCCC3)CCCCC2)cc1	/	/	/	/	/	5
CCOc1ccc(NC(=O)CN(c2ccc(OC)cc2)S(=O)(=O)c2cccs2)cc1	/	/	/	/	/	-9
O=C(COC(=O)CCc1ccccc1)NC12CC3CC(CC(C3)C1)C2	-1	15	0.3	3	71*	0
COC(=O)c1c(C(=O)OC)c(-c2cccc(F)c2)n2c1CS(=O)(=O)C2	/	/	/	/	/	7
SMILES	DTT redox prof	L major viab	Diaph act CS	G6PDH CS	Diaphorase inh	PfGluPho inh
CSCc1ccc(C(=O)NCc2ccc(F)cc2)cc1	0	56*	0.8	2	20	-5
CCN(CC(=O)Nc1c(F)cccc1F)C(=O)c1cc(C)nc2ccccc12	/	/	/	/	/	2
COc1ccc(OC)c(-n2c(SCC(N)=O)nnc2-c2c[nH]c3ccccc23)c1	-1	-4	0.8	-4	22	7
CC(=O)c1ccccc1NC(=O)C1CCCN(C(=O)c2ccc(Cl)cc2)C1 (stereo not drawn)	/	/	/	/	/	-10
Cn1cc(/C=C2\SC(=O)NC2=S)c2ccccc21	0	0	0.5	11	54*	6
CN(Cc1cn(C)c2ccccc12)C(=S)Nc1cc(F)cc(F)c1	0	74*	0.8	1	15	1
CCC1CCCCN1S(=O)(=O)c1ccc(S(=O)(=O)N(Cc2cccs2)C2CC2)cc1 (stereo not drawn)	-3	100*	0.8	3	16	6
Cc1cccc2sc(NNC(=O)c3ccc(S(=O)(=O)N4CCCC(C)C4)cc3)nc12 (stereo not drawn)	0	96*	0.9	11	14	16
COc1ccc(CC(=O)NNS(=O)(=O)c2ccc(F)cc2)cc1	/	/	/	/	/	-15
Cc1ccc(S(=O)(=O)Nc2cc(Cl)c(O)cc2C)cc1	-8	-1	0.8	3	22	11
COC(=O)/C(C#N)=C/c1c(Oc2cc(C)cc(C)c2)nc2c(C)cccn2c1=O	1	97*	0.9	10	10	0
O=C(Nc1ccccc1SCC1CSc2nc3ccccc3c(=O)n21)c1ccccc1 (stereo not drawn)	-3	-8	0.9	11	8	-3
COCCn1c(Cc2ccccc2)nnc1SCc1ccc([N+](=O)[O-])cc1	0	51*	0.9	-2	6	-7
Cc1cc(C)c2nc(NNC(=O)c3ccc(S(=O)(=O)N4CCCCC4)cc3)sc2c1	-1	89*	0.6	8	37	36
COc1ccccc1OCC(O)CN1CCN(C(=O)c2ccccc2)CC1 (stereo not drawn)	/	/	/	/	/	13
Cc1ccc(OCC(=O)NNC(=O)c2ccc3c(=O)n4c(nc3c2)CCC4)cc1	/	/	/	/	/	-10
Cc1ccc(NC(=O)Cc2ccc(F)cc2)cc1	0	12	1	9	3	11
CCOc1ccc(C(=O)Nc2cccc(-c3nc4ccccc4[nH]3)c2C)cc1[N+](=O)[O-]	0	51*	0.8	9	24	-7
Cc1cccc(OCC(=O)NC2CCCCCC2)c1C	/	/	/	/	/	-17
O=C(COC(=O)c1c(F)cccc1F)Nc1ccc2[nH]c(=O)[nH]c2c1	0	-8	0.9	10	9	22
Cc1ccccc1NC(=O)c1c2c(nc3ccccc13)CCC2	-2	-3	0.8	2	19	-1
C=CCNc1nc(N2CCCC2)nc2ccccc12	-2	100*	1	-8	2	-19
